Reference: the array DNA melting data of Ke et al. (doi:10.1101/2024.01.08.574731)

Key:
[1] = folding enthalpy; higher = less favourable; fluorescence melt of hairpins on a sequencing array, two-state fit; conditions: sodium 0.088 M
Summary of the method: (§1)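 Cy3 fluorescence of library hairpins on a sequenced MiSeq flow cell, with annealed Cy3 and quencher oligos, was imaged in 50 mM Na-HEPES pH 8.0, 25 mM NaCl in 2.5 °C steps up to 60 °C. Signals were normalised to pre-quench Cy3 and to control variants. Melting temperature and folding enthalpy came from bootstrapped two-state fits, inverse-variance combined over four replicates. Fitted temperatures were raised by 9.35 °C to match UV melts.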

[2] = melting temperature; fluorescence melt of hairpins on a sequencing array, two-state fit, raised by 9.35 °C to match UV melts; conditions: sodium 0.088 M
Summary of the method: as §1

Sequence	folding enthalpy [1] [kJ/mol]	Tm [2] [°C]
GGGTATGGAAACATGCTC (.(.(((....))).).)	-96.7	33.4
GATCCAAAATTGGATC ((((((....))))))	-150	48.1
GATCACCCCAGTGATC ((((((....))))))	-187	60
GTCTCCGAAAGGAACGAC ((((((....)))..)))	-98.3	36.3
GCAAGACGAAAGTCTGC (((.(((....))))))	-112	57.7
GATCAACGGTTTGATC ((((((....))))))	-126	40.9
GCGACACGAAAGTGACGC (((.(((....))).)))	-162	68.5
GTAGGAGCGAAAGCTTAC (((..(((....))))))	-46.7	31.2
GCTCAGCGAAAGCTCTGC ((..(((....)))..))	-56.1	28.8
GAGCGCCGAAAGGCCCTC (((.(((....))).)))	-64.5	47.6
GTCTGAACGAAAGTTGAC (((..(((....))))))	-68.8	31.7
GAAGACGAAAGTCAATTC ((((((....)))..)))	-65	32.9
GCAATGCGAAAGCACTGC (((.(((....))).)))	-154	51.6
GTCTACGAAAGTAAAGAC ((((((....)))..)))	-99.5	37.3
GATCTACGTGTAGATC ((((((....))))))	-203	55.2
GTCATTGGAAACGATGAC (((((.(....).)))))	-172	46.7
GGCAGCGAAAGCTACGCC ((((((....)))..)))	-85.9	53.5
GCTAGGCGAAAGCCATGC ((..(((....)))..))	-73.9	53.5
GCATAGGGAAACCCATGC ((((.((....)).))))	-125	45.5
GGTCTCGAAAGAGAAACC ((((((....)))..)))	-90	34.7
GCTTCTACGAAAGTAAGC (((..(((....))))))	-58.5	33.1
GGAGTTCCGAAAGGATCC (((..(((....))))))	-53.7	31
GATCCGCGTTCGGATC ((((((....))))))	-151	59
GCTAAGCGAAAGCTGCGC ((..(((....)))..))	-88.4	58.3

Sequence	folding enthalpy [1] [kJ/mol]	Tm [2] [°C]
GAAGGTGCGAAAGCATTC (((..(((....))))))	-25.8	18.4
GCGGCTCACCGC ((((....))))	-112	63
GAGCACGGAAACGTGCCC (.(((((....))))).)	-29.2	53.6
GCTTTGGCGAAAGCCAGC (((..(((....))))))	-42	38.2
GTGCGTCGAAAGACTCAC (((.(((....))).)))	-168	49.6
GGGTTCGAAAGAAACCC ((((((....))).)))	-145	54.4
GATCGGTCCCCGATC ((((((...))))))	-187	57.4
GCCTCGTCGAAAGACGGC (((..(((....))))))	-33.6	49.6
GCTCAGCGAAAGCAAAGC (((..((....))..)))	-56.7	38.4
GGGTGTCGAAAGACCCCC (((.(((....))).)))	-101	56.4
GATCTTCAGCAAGATC ((((((....))))))	-103	38.9
GAAAGCGAAAGCTATTTC ((((((....)))..)))	-49.5	25.2
GATCAATCTTTGATC ((((((...))))))	-118	44.6
GGTTACGGAAACATAACC (((((.(....).)))))	-71.3	35.8
GTAATCGAAAGATACTAC ((((((....)))..)))	-76.8	31.4
GCTCCCGAAAGGGCGAGC ((((((....)))..)))	-68	47.9
GATCTGCGACCAGATC ((((((....))))))	-146	46.6
GTCCCACCGAAAGGTGAC (((..(((....))))))	-34.8	27
GACTAGGCGAAAGCCGTC (((..(((....))))))	-36.4	50.4
GATCCCCTGGGGGATC ((((((....))))))	-152	66.6
GGTGGGGGAAACCCCGTC (..((((....))))..)	-50.2	38.2
GCTGAGCGAAAGCGCGGC ((.(.((....)).).))	-110	63
GCTTAGCGAAAGCCATGC ((.(.((....)).).))	-46.9	29.6
GGTAACGAAAGTTCGACC ((((((....)))..)))	-66.8	28

Sequence	folding enthalpy [1] [kJ/mol]	Tm [2] [°C]
TTGTTGAAAAACAA (((((....)))))	-47.7	30.7
GATCGAGTAATCGATC ((((((....))))))	-163	57.4
GAAGCCCGAAAGGGGTTC (((.(((....))).)))	-154	67.7
GCTCCACGAAAGTGAGC (((.(((....))))))	-109	54
GACCTCACGAAAGTGGTC (((..(((....))))))	-86.7	37.4
GTGGATGGAAACATCCAC (((((((....)))))))	-210	65.1
GATCTCTTTAGAGATC ((((((....))))))	-188	61.8
GCTCTGCCGAAAGGCAGC (((..(((....))))))	-25.1	40
GTGACAGGAAACTGTTAC ((.((((....)))).))	-118	45.4
GATCGACGGGTCGATC ((((((....))))))	-192	63.3
GATATGCCGAAAGGCATC (((..(((....))))))	-30.1	38.5
GAATGAGAAATCATTC ((((((....))))))	-112	43
CGAGTGCGGAAACGCTCG (((..(((....))))))	-90.5	47.7
GCGCTGCGAAAGCCGTGC ((.(.((....)).).))	-90	51.9
GAACACGAAAGTGACTTC ((((((....)))..)))	-86.9	35.4
GCGACATATCGC ((((....))))	-98.1	49.9
GATCGGTTGGCCGATC ((((((....))))))	-176	60.9
GCTGAGCGAAAGCAAAGC (((..((....))..)))	-119	60.2
GCGCAGCGAAAGCTCAGC ((..(((....)))..))	-31.7	41
GATCCCTGTCGGGATC ((((((....))))))	-146	60
CGGCCCGGAAACGGTCCG (((.(((....))).)))	-189	55.3
GCTAGGCGAAAGCGGAGC (((..((....))..)))	-84.1	42.4
GCGATGCGAAAGCGCCGC (((..((....))..)))	-128	62.1
GATCCGTAGCCGGATC ((((((....))))))	-200	56.1

Sequence	folding enthalpy [1] [kJ/mol]	Tm [2] [°C]
GGTATTGGAAACAACACC (((.(((....))).)))	-133	32.2
GCGGTGGGAAACCATCGC (((.(((....))).)))	-171	61.8
GCATGCGGAAACGCACGC ((.((((....)))).))	-107	52.1
GCGTGTGGACGC ((((....))))	-58	53.9
GGAGTACGAAAGTAGTCC (((.(((....))).)))	-169	55.2
GTTTGCCGAAAGGCCAAC (((.(((....))).)))	-87.3	41.5
GCGCCGCGAAAGCCGGGC ((.(.((....)).).))	-66.3	55.3
GATCACTATAGTGATC ((((((....))))))	-159	58.8
GAACGCGGAAACGCGCTC ((.((((....)))).))	-63	50.3
GGTAAGGAAACTTACC ((((((....))))))	-135	50.3
GATCTGGCGTCAGATC ((((((....))))))	-133	50.9
GCTTAACGAAAGTTTAGC (((.(((....))).)))	-128	46.4
GATCTGATTCCAGATC ((((((....))))))	-142	48.5
GACCCCGAAAGGGGCGTC ((((((....)))..)))	-48.9	61.4
GGTCACGAAAGTGAAACC ((((((....)))..)))	-74.9	41.4
GCGTCCTGACGC ((((....))))	-147	59.9
CAAGGGAAACCTTG (((((....)))))	-116	43.9
GCGAGGCGAAAGCGGCGC (((..((....))..)))	-159	66.8
GATCACCATGTGATC ((((((...))))))	-138	59.2
GGCGAACGAAAGTTGGCC (((.(((....))).)))	-178	59
GGGACGCGAAAGCGCCC (((.(((....))))))	-64.4	64.7
